# Test results as given in article PMC2916634 (Biochemistry, 2010).
# Ends that are not written are not given here. Me3 = Me3: trimethyl-lysine (trimethylated lysine)
# B1: CYP33 RRM domain (T3-K83), wild type (domain or fragment, human, UniProt Q9UNP9 3-83, looked up)
# chain: TTKRVLYVGGLAEEVDDKVLHAAFIPFGDITDIQIPLDYETEKHRGFAFVEFELAEDAAAAIDNMNESELFGRTIRVNLAK
# B2: MLL PHD3 (third PHD finger of MLL), wild type (domain or fragment, human, UniProt Q03164 1564-1628, looked up)
# chain: AKGNFCPLCDKCYDDDDYESKMMQCGKCDRWVHSKCENLSDEMYEILSNLPESVAYTCVNCTERH
# How the values were obtained:
# HOXC8 = experiment: Q-RT-PCR of HOXC8 expression in HEK293T cells; assay type: cell-based; conditions: 48 h after transfection, normalized to β2M, vs empty vector
# Procedure, shortened: (§1)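 HEK293T cells transfected with Lipofectamine 2000 using pCEP4 empty vector, FLAG-tagged wild-type CYP33 or PPIase-dead CYP33 (R191A/F196A). At 48 h, RNA extracted with Trizol and reverse-transcribed. qPCR run in triplicate. cDNA levels normalized to β2M by the comparative Ct method.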
# HOXA9 = experiment: Q-RT-PCR of HOXA9 expression in HEK293T cells; assay type: cell-based; conditions: 48 h after transfection, normalized to β2M, vs empty vector
# Procedure, shortened: as §1
# CDKN1B = experiment: Q-RT-PCR of CDKN1B expression in HEK293T cells; assay type: cell-based; conditions: 48 h after transfection, normalized to β2M, vs empty vector
# Procedure, shortened: as §1
# C-MYC = experiment: Q-RT-PCR of C-MYC expression in HEK293T cells; assay type: cell-based; conditions: 48 h after transfection, normalized to β2M, vs empty vector
# Procedure, shortened: as §1
# CDKN1B promoter = experiment: Chromatin immunoprecipitation at CDKN1B promoter in HEK293T cells; assay type: cell-based; conditions: ChIP, 48 h after transfection, CYP33 overexpression vs empty vector
# Procedure, shortened: (§2)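 HEK293T cells transfected with empty vector or pCEP4-CYP33 by lipofectamine, then formalin-fixed at 48 h. Chromatin immunoprecipitated with anti-histone H3, anti-H3K4me3, anti-acetyl-H3 (K9/K14) or IgG control antibodies. Recovered DNA quantified by qPCR at MLL target gene promoters. Fold occupancy normalized to input DNA.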
# HOXC8 promoter = experiment: Chromatin immunoprecipitation at HOXC8 promoter in HEK293T cells; assay type: cell-based; conditions: ChIP, 48 h after transfection, CYP33 overexpression vs empty vector
# Procedure, shortened: as §2
# [1] = 15N−1H HSQC structural integrity of mutants; assay type: physicochemical; conditions: 15N−1H HSQC of mutant vs wild type, 30 °C, pH 6.9
# MLL PHD3 V1617A mutant = MLL PHD3 V1617A mutant (human, UniProt Q03164 1564-1628, V1617A); experiment: ITC
# [2] = molecular target: PHD3 (MLL PHD3, wild-type) (Homo sapiens, UniProt Q03164); experiment: ITC binding of H3K4me3 peptide or CYP33 RRM; conditions: CYP33 RRM Ala mutant to wild-type PHD3
# W1594A PHD3 = W1594A PHD3 (Homo sapiens, UniProt Q03164, W1594A); experiment: ITC binding to PHD3 W1594A mutant
# PHD3 = conditions: yeast two-hybrid assay, co-immunoprecipitation, and GST pull-down; cited from earlier work
# [3] = molecular target: B1; experiment: ITC
# [4] = molecular target: B2; experiment: ITC
# [5] = molecular target: PHD3−CYP33 RRM complex (PHD3 saturated with CYP33 RRM) (human, UniProt Q03164 1564-1628; Q9UNP9 3-83); experiment: ITC
molecule,measurement,setting,value
"CYP33: Human nuclear Cyclophilin33, full-length; FLAG-tagged wild-type expressed from pCEP4 plasmid in HEK293T cells",HOXC8 expression,HOXC8,markedly downregulated
same,HOXA9 expression,HOXA9,markedly downregulated
same,CDKN1B expression,CDKN1B,markedly downregulated
same,C-MYC expression,C-MYC,markedly downregulated
same,H3K4me3 mark,CDKN1B promoter,reduced
same,H3 acetylation level (K9 and K14),CDKN1B promoter,reduced
same,histone H3 density,CDKN1B promoter,increase
same,H3K4me3 mark,HOXC8 promoter,reduced
same,histone H3 density,HOXC8 promoter,increase
CYP33 mutant (R191A/F196A),HOXC8 expression,HOXC8,no longer downregulated
same,HOXA9 expression,HOXA9,no longer downregulated
same,CDKN1B expression,CDKN1B,no longer downregulated
same,C-MYC expression,C-MYC,no longer downregulated
"V1617A: MLL PHD3 with V1617 mutated to alanine (protein, left off: GST, end not stated, cleaved) AKGNFCPLCDKCYDDDDYESKMMQCGKCDRWVHSKCENLSDEMYEILSNLPESAAYTCVNCTERH",effect of mutation on structure,[1],does not affect the structural stability of PHD3
"Y1619A: MLL PHD3 with Y1619 mutated to alanine (protein, left off: GST, end not stated, cleaved) AKGNFCPLCDKCYDDDDYESKMMQCGKCDRWVHSKCENLSDEMYEILSNLPESVAATCVNCTERH",effect of mutation on structure,[1],disruption of the overall fold
B1,fold decrease in affinity against wild-type PHD3,MLL PHD3 V1617A mutant,~6.2 fold
"R47A (protein, left off: GST, end not stated, cleaved) TTKRVLYVGGLAEEVDDKVLHAAFIPFGDITDIQIPLDYETEKHAGFAFVEFELAEDAAAAIDNMNESELFGRTIRVNLAK",interaction with PHD3,[2],did not abrogate the interaction
"F49A (protein, left off: GST, end not stated, cleaved) TTKRVLYVGGLAEEVDDKVLHAAFIPFGDITDIQIPLDYETEKHRGAAFVEFELAEDAAAAIDNMNESELFGRTIRVNLAK",effect of mutation on structure,[1],without disrupting the structure
"K45A (protein, left off: GST, end not stated, cleaved) TTKRVLYVGGLAEEVDDKVLHAAFIPFGDITDIQIPLDYETEAHRGFAFVEFELAEDAAAAIDNMNESELFGRTIRVNLAK",interaction with PHD3,[2],did not abrogate the interaction
"CYP33 RRM: RRM domain of CYP33 spanning residues T3−K83 (protein, left off: GST, end not stated, cleaved) TTKRVLYVGGLAEEVDDKVLHAAFIPFGDITDIQIPLDYETEKHRGFAFVEFELAEDAAAAIDNMNESELFGRTIRVNLAK",Kd,"W1594A PHD3; 25 °C, pH 7.2, CYP33 RRM to W1594A PHD3",19.6 µM
same,fold weaker Kd vs wild-type PHD3,W1594A PHD3; CYP33 RRM to W1594A PHD3,~1.3 fold
same,interaction with PHD3,PHD3,interacts
"L39A (protein, left off: GST, end not stated, cleaved) TTKRVLYVGGLAEEVDDKVLHAAFIPFGDITDIQIPADYETEKHRGFAFVEFELAEDAAAAIDNMNESELFGRTIRVNLAK",effect of mutation on structure,[1],without disrupting the structure
B2,Kd,[3],14.7 µM
"CYP33 RRM F49A mutant (domain or fragment, human, UniProt Q9UNP9 3-83, looked up) TTKRVLYVGGLAEEVDDKVLHAAFIPFGDITDIQIPLDYETEKHRGAAFVEFELAEDAAAAIDNMNESELFGRTIRVNLAK",fold decrease in affinity against wild-type CYP33 RRM,[4],~14 fold
"MLL PHD3 W1594A mutant (domain or fragment, human, UniProt Q03164 1564-1628, looked up) AKGNFCPLCDKCYDDDDYESKMMQCGKCDRAVHSKCENLSDEMYEILSNLPESVAYTCVNCTERH",Kd,[3],19.6 µM
"MLL PHD3 Y1619A mutant (domain or fragment, human, UniProt Q03164 1564-1628, looked up) AKGNFCPLCDKCYDDDDYESKMMQCGKCDRWVHSKCENLSDEMYEILSNLPESVAATCVNCTERH",binding result,[3],binds
"CYP33 RRM L39A mutant (domain or fragment, human, UniProt Q9UNP9 3-83, looked up) TTKRVLYVGGLAEEVDDKVLHAAFIPFGDITDIQIPADYETEKHRGFAFVEFELAEDAAAAIDNMNESELFGRTIRVNLAK",fold decrease in affinity against wild-type CYP33 RRM,[4],~4.3 fold
ARTK(Me3)QTARKSTGGKAY (not fully specified) [Histone H3 peptide (residues 1-15) trimethylated at K4],fold increase in Kd against PHD3 alone,[5],~5.7 fold
same,stoichiometry N,[4],1
